# Active and inactive are the calls of the source. The rule behind the calls is not given here.
# Key:
# Mus musculus [1] = test: Lowering of Arterial oxygen saturation decline in BALB/c mouse infected with influenza A virus (A/duck/Minnesota/1525/1981 (H5N1)) at 300 mg/kg/day, po qid for 5 days administered 1 hr after infection measured on day 11 relative to carboxymethyl cellulose; assay type: functional
# Summary of the method: (§1)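 Arterial oxygen saturation was measured by pulse oximeter, with the ear probe placed on the thigh and read after 30 s stabilization. Values were taken on day 11, 10 mice per group. Mice dead from infection were assigned 75%. Means were compared with CMC controls by t test.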
# Mus musculus [2] = test: Effect on survival in BALB/c mouse infected with influenza A virus (A/duck/Minnesota/1525/1981 (H5N1)) at 300 mg/kg/day, po administered 4 hrs after infection relative to carboxymethyl cellulose; assay type: functional, organism-based
# Mus musculus [3] = test: Lowering of arterial oxygen saturation decline in BALB/c mouse infected with influenza A virus (A/duck/Minnesota/1525/1981 (H5N1)) at 300 mg/kg/day, po qid for 5 days administered 84 hrs after infection measured on day 11 relative to carboxymethyl cellulose; assay type: functional
# Mus musculus [4] = test: Effect on survival in BALB/c mouse infected with influenza A virus (A/duck/Minnesota/1525/1981 (H5N1)) at 300 mg/kg/day, po administered 24 hrs after infection relative to carboxymethyl cellulose; assay type: functional, organism-based
# Mus musculus [5] = test: Effect on survival in BALB/c mouse infected with influenza A virus (A/duck/Minnesota/1525/1981 (H5N1)) at 600 mg/kg/day, po administered 48 hrs after infection relative to carboxymethyl cellulose; assay type: functional, organism-based
# Mus musculus [6] = test: Lowering of arterial oxygen saturation decline in BALB/c mouse infected with influenza A virus (A/duck/Minnesota/1525/1981 (H5N1)) at 300 mg/kg/day, po qid for 5 days administered 120 hrs after infection measured on day 11 relative to carboxymethyl cellulose; assay type: functional
# Mus musculus [7] = test: Lowering of arterial oxygen saturation decline in BALB/c mouse infected with influenza A virus (A/duck/Minnesota/1525/1981 (H5N1)) at 300 mg/kg/day, po once daily for 5 days administered 1 hr after infection measured on day 11 relative to carboxymethyl cellulose; assay type: functional
# Mus musculus [8] = test: Effect on survival of BALB/c mouse infected with influenza A virus (A/duck/Minnesota/1525/1981 (H5N1)) at 300 mg/kg/day, po qid for 5 days administered 60 hrs after infection relative to carboxymethyl cellulose; assay type: functional, organism-based
# Mus musculus [9] = test: Lowering of Arterial oxygen saturation decline in BALB/c mouse infected with influenza A virus (A/duck/Minnesota/1525/1981 (H5N1)) at 10 mg/kg/day, po twice daily for 5 days administered 1 hr after infection measured on day 11 relative to carboxymethyl cellulose; assay type: functional; summary of the method: as §1
# Mus musculus [10] = test: Inhibition of increase in lung weight of BALB/c mouse infected with influenza A virus (A/duck/Minnesota/1525/1981 (H5N1)) at 100 mg/kg/day, po qid for 5 days administered 1 hr after infection measured on day 6 relative to carboxymethyl cellulose; assay type: functional
# Mus musculus [11] = test: Effect on survival of BALB/c mouse infected with influenza A virus (A/duck/Minnesota/1525/1981 (H5N1)) at 100 mg/kg/day, po twice daily for 5 days administered 1 hr after infection relative to carboxymethyl cellulose; assay type: functional, organism-based
# Mus musculus [12] = test: Effect on survival in BALB/c mouse infected with influenza A virus (A/duck/Minnesota/1525/1981 (H5N1)) at 600 mg/kg/day, po administered 24 hrs after infection relative to carboxymethyl cellulose; assay type: functional, organism-based
# Mus musculus [13] = test: Lowering of arterial oxygen saturation decline in BALB/c mouse infected with influenza A virus (A/duck/Minnesota/1525/1981 (H5N1)) at 100 mg/kg/day, po once daily for 5 days administered 1 hr after infection measured on day 11 relative to carboxymethyl cellulose; assay type: functional
# Mus musculus [14] = test: Inhibition of increase in lung weight of BALB/c mouse infected with influenza A virus (A/duck/Minnesota/1525/1981 (H5N1)) at 33 mg/kg/day, po qid for 5 days administered 1 hr after infection measured on day 6 relative to carboxymethyl cellulose; assay type: functional
# Mus musculus [15] = test: Lowering of Arterial oxygen saturation decline in BALB/c mouse infected with influenza A virus (A/duck/Minnesota/1525/1981 (H5N1)) at 33 mg/kg/day, po qid for 5 days administered 1 hr after infection measured on day 11 relative to carboxymethyl cellulose; assay type: functional
# Mus musculus [16] = test: Effect on survival of BALB/c mouse infected with influenza A virus (A/duck/Minnesota/1525/1981 (H5N1)) at 100 mg/kg/day, po qid for 5 days administered 1 hr after infection relative to carboxymethyl cellulose; assay type: functional, organism-based
# Mus musculus [17] = test: Effect on survival of BALB/c mouse infected with influenza A virus (A/duck/Minnesota/1525/1981 (H5N1)) at 33 mg/kg/day, po qid for 5 days administered 1 hr after infection relative to carboxymethyl cellulose; assay type: functional, organism-based
# Mus musculus [18] = test: Lowering of Arterial oxygen saturation decline in BALB/c mouse infected with influenza A virus (A/duck/Minnesota/1525/1981 (H5N1)) at 100 mg/kg/day, po qid for 5 days administered 1 hr after infection measured on day 11 relative to carboxymethyl cellulose; assay type: functional; summary of the method: as §1
# Mus musculus [19] = test: Lowering of Arterial oxygen saturation decline in BALB/c mouse infected with influenza A virus (A/duck/Minnesota/1525/1981 (H5N1)) at 300 mg/kg/day, po twice daily for 5 days administered 1 hr after infection measured on day 11 relative to carboxymethyl cellulose; assay type: functional
# Mus musculus [20] = test: Lowering of arterial oxygen saturation decline in BALB/c mouse infected with influenza A virus (A/duck/Minnesota/1525/1981 (H5N1)) at 10 mg/kg/day, po once daily for 5 days administered 1 hr after infection measured on day 11 relative to carboxymethyl cellulose; assay type: functional
# Mus musculus [21] = test: Effect on survival of BALB/c mouse infected with influenza A virus (A/duck/Minnesota/1525/1981 (H5N1)) at 300 mg/kg/day, po qid for 5 days administered 36 hrs after infection relative to carboxymethyl cellulose; assay type: functional, organism-based
compound,measurement,setting,value
NC(=O)c1nc(F)cnc1O [FAVIPIRAVIR],Activity,Mus musculus [1],88.6%
same,Activity,Mus musculus [2],Active
same,Activity,Mus musculus [3],81.7%
same,Activity,Mus musculus [4],Active
same,Activity,Mus musculus [5],Active
same,Activity,Mus musculus [6],76%
same,Activity,Mus musculus [7],82.7%
same,Activity,Mus musculus [8],Active
same,Activity,Mus musculus [9],75.5%
same,Activity,Mus musculus [10],140 mg
same,Activity,Mus musculus [11],Active
same,Activity,Mus musculus [12],Active
same,Activity,Mus musculus [13],80.8%
same,Activity,Mus musculus [14],217 mg
same,Activity,Mus musculus [15],84.8%
same,Activity,Mus musculus [16],Active
same,Activity,Mus musculus [17],Active
same,Activity,Mus musculus [18],85.9%
same,Activity,Mus musculus [19],86.9%
same,Activity,Mus musculus [20],77%
same,Activity,Mus musculus [21],Active

# From ChEMBL document CHEMBL1142087 (Antimicrob Agents Chemother, 2007)
